Reference: the RNAGym collection of RNA variant scans (doi:10.1126/science.aae0568)
Fewer inactive variants are shown than the library holds.

B1: tRNA (parent)
chain: GUUCCGUUGGCGUAAUGGUAACGCGUCUCCCUCCUAAGGAGAAGACUGCGGGUUCGAGUCCCGUACGGAACG

Variants of: B1
Experiment: yeast fitness relative to wild type (ratio to wild type); higher = fitter; tRNA-Arg(CCU), competitive growth, 37 C, YPD
In short: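 A pool of Saccharomyces cerevisiae strains, each with a tRNA-Arg(CCU) gene variant at the native genomic locus, was competed in YPD at 37°C for 24 hours across six parallel replicates. The variants had been chemically synthesised at a 3% per-site mutation rate over 69 sites, and gene amplicons before and after competition were read by 100-nucleotide paired-end sequencing. Darwinian fitness relative to wild type rested on changes in genotype frequencies. Genotypes required ≥ 100 starting reads, and estimates < 0.5 were set to 0.5.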

Variant | yeast fitness
G9A G48A G50C A65G C66U | ≤ 0.5
U8G U13A A43G U53A G68A | ≤ 0.5
A36G G44A | 0.978
C4U C30A A45G C55G A65G | 0.636
C5U C30A C33G A42C C60A C66A A69C | ≤ 0.5
C33G C61G | 0.815
C24A A36C G41A U53C | ≤ 0.5
U3A U32G G56A G68U A69U | ≤ 0.5
U7C C11U C34A A45C G68A | ≤ 0.5
A15G U19A U28A | ≤ 0.5
U7C C27A | 0.894
U13C G23A G63A A70U | 0.527
A20G A65G | 0.986
U7G G10C G58A | ≤ 0.5
C22A C24U A36U | ≤ 0.5
C5U A45C A70G | 0.76
U8C G51C G58C | ≤ 0.5
A15G U26G C30U A40U G52A | ≤ 0.5
U8G U35C A57C | ≤ 0.5
A21U G25A G56U | ≤ 0.5
A21C C22G G38C | 0.52
A15G C30G C55A | ≤ 0.5
G6A C49U G58A A69C | 0.605
C11A U32C A65U | 0.565

Variant | yeast fitness
C4G C5G A43G G63A | ≤ 0.5
G6A G23C C29G A43U G50A A65C | ≤ 0.5
U7A C22U U28A C29G C33A A42U A70U | ≤ 0.5
U2G C29G U47C | 0.557
A15U G58C A70U | 0.643
U3A G38A A40G A69U | ≤ 0.5
G9A G18A C24A G39A A43C | 0.558
C22G G25A | 0.993
U32A C34U C61U | 0.54
G6A C30U A37G | ≤ 0.5
C22U A37C A40G G52A U53A | ≤ 0.5
C5U U35C A36G | 0.801
C4A G12A | 0.666
C24U C27A C30U C46G | ≤ 0.5
C27G U35A A45U G67A | 0.612
U7G C11G C33G G56C C62G | ≤ 0.5
C22G A43U G52A U54C G56U U64C | ≤ 0.5
C11U A15C A70U | 0.586
G12C C22U U32C | 0.692
C30A C31A C60U C62G | ≤ 0.5
A20C C24G A40C C55G | ≤ 0.5
U28C G41A | 0.783
C4U C11U A45U A57U | 0.655
C22U C24U U26A U47C | ≤ 0.5

Variant | yeast fitness
C5G G9A C27G | 0.544
C4A C24G C33G G63C | ≤ 0.5
A15G C24G U32A G41A A69U | ≤ 0.5
A36C A57U | 0.509
U16A C55G C61U | ≤ 0.5
C46A C49G C55U | 0.563
C22G C30A C61U | 0.545
C5A A15C C27U C30U U32G U35A A37C U54A | ≤ 0.5
A40G A57U A65G | 0.531
U8A C24A U28C G56A | 0.556
U2A G17A A45G | 0.587
U2G C33G A45G A70U | ≤ 0.5
G58A C60U | 0.688
U28C C33G G38A U54C U64G | ≤ 0.5
A36G G56A A70G | 0.595
C49U C55U | 0.649
C5G A14C A20G C29A C31G U54A | ≤ 0.5
G9A A14U G48C | ≤ 0.5
G9A C30G G68U | ≤ 0.5
U3C A21U C66G | ≤ 0.5
G44A G56C C62U | 0.695
U8G C62G | 0.533
C4U A15C G63A | ≤ 0.5
A21C C27U A57G | 0.79

Variant | yeast fitness
C22U G25A C31A | 0.728
C34A A37C | 0.713
A43U C60G C61U | ≤ 0.5
U8C A15G G25C A45U | 0.684
G17C G25C G50A U59C G68A | ≤ 0.5
U13C C29G A36G G41A G48C A57U | ≤ 0.5
C4U U26C A42U G50C A65U | 0.552
G10A U54C G68A A70G | ≤ 0.5
U28G C31U A40C A70U | ≤ 0.5
C11U G25A | 0.867
C33G A45U G56C | 0.637
G10C A21C C66G | ≤ 0.5
U3G C46A | 0.802
C22A C31U | 1.07
C5U G10A A14U C31A C46A A65U | ≤ 0.5
C11U A21G C62U | 0.648
U2C C11U U59A | 0.586
C11U G38C | 0.715
G18A A69C | 0.926
C24A A36G A42G A43G G48A | ≤ 0.5
G9C A20G A42U G44C G50C | ≤ 0.5
U3G C11G A65U C66U | ≤ 0.5
U26C C46A | 0.882
A15C U19C A65C | 0.628

Variant | yeast fitness
U35A A40U A57U | 0.625
G9A C30A G39A U47A G63C | ≤ 0.5
C11G G48C | 0.687
A20U G48A | 0.922
C46G A57U | 0.907
C5U U28G C29U G50C | ≤ 0.5
C29G C33G | 0.59
G9C U13C C55U A57C | ≤ 0.5
A14G C49G A69U | 0.566
U19A C60G A69U | ≤ 0.5
C4U C5A G68C | 0.551
C11A C27U | 0.646
C29U C31U G41C A65G | 0.609
G6C A15U A43U A65U | ≤ 0.5
A14C U16C C61U | ≤ 0.5
U3C G12A A45U C66G | 0.685
U2G G6A G23A C29G C55A | 0.508
C5G G39A A70G | 0.617
G18C G23A G25C A37G A43C C55G G63A G68A | ≤ 0.5
U19C C31U C34U A57C | ≤ 0.5
C11G U19A A21G C27U G39C | ≤ 0.5
U3G C11U U64C | ≤ 0.5
G25C U32G | 0.655
U26C C33U G52C | 0.609

Variant | yeast fitness
G6C G10A A36U G51C A69C | 0.624
A21U C24U A37C | 0.683
A20U C46U | 0.995
U8G C24G C33G A36U C49G C62G C66G A69C | 0.602
C4U C11U C22G A45U | ≤ 0.5
C11U A15G U32A C49A G56C | ≤ 0.5
U2A G38C | 0.635
G12A G51A | 0.883
U16C C22U A70U | 0.572
A20G A43C | 1.09
C49U C55U C61A | ≤ 0.5
A37U G38C C61U | ≤ 0.5
G44C G56A C66U | 0.634
U28G A40U A43U | 0.878
G6C G38C A43C G51C G56C | 0.526
A36G C62G | 0.905
C4U C34A C46U U47A | ≤ 0.5
C66A | 0.766
G23A A36U A40C G52A C61G | 0.639
U19C A45C G48C | 0.57
U47G A69C | 0.69
A21U C22U C30G U59G A65U | ≤ 0.5
C4A A20U G23A C66U | ≤ 0.5
G10C C33A A45C | 0.551

Variant | yeast fitness
G6C G39C A45U C61U | ≤ 0.5
C49G G63C G68U | 0.522
U26A A42G | 0.891
U13G U32A C46U | 0.577
A45U G48C A57C G67U | ≤ 0.5
C29U C31U U54G G68C | ≤ 0.5
C27G U54C A69G | 0.625
G12A C33A G51C | ≤ 0.5
G18C G63A | 0.535
C29A C34G A36G A40C U47A U64C | ≤ 0.5
C11A G12A C29U G48A G50A | ≤ 0.5
G6A G10C C30A A69U | 0.786
A14C C29U C31U A36G A45U A70G | ≤ 0.5
C5G A36U C61U | ≤ 0.5
G39A | 0.986
U2C G48C C49U U53C | ≤ 0.5
G9C A20U | 0.667
C46U G50A C61U | 0.749
C11G A20G G44C U54C C62A | 0.87
G9C C27U | 0.621
A20G U26C | 0.984
C31G A70U | 0.938
G9A C46G U53C A65G | ≤ 0.5
